A selection: hits, their analogues and other compounds. The true share with any hit is near 2.9%.
DNA FID counter = counter-screen for HCV NS3 helicase inhibitors: DNA intercalator displacement; AID 1845; inhibition, % at 7.9 µM; 290,000 tested, 0.17% active; DNA fluorescent intercalator displacement, fluorescence; in the data active = inhibition above about 37%;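 also: 0% = vehicle and 100% = reference compound; higher means more ethidium bromide displaced from hairpin DNA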
VIM-2 inhibitor = inhibitors of Pseudomonas aeruginosa VIM-2 metallo-beta-lactamase. purified VIM-2, nitrocefin hydrolysis, epi-absorbance fluorescence. inhibition, % at 5.6 µM. 290,000 tested, 0.89% active. AID 1527;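 active = inhibition above the mean of all tested compounds plus 3 SD, cutoff set per screening run, cut at about 7.5% in these data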;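 also: red hydrolysis product quenches plate fluorescence so inhibitors raise well fluorescence; 0% = enzyme with DMSO and 100% = DMSO without enzyme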
NALP1 inh = NALP1 inhibition; inhibition, % at 10 µM; 280,000 tested, 0.61% active; S. cerevisiae NALP1/ASC/caspase-1 growth, X-gal OD620, 72 h; AID 2071; in the data active = inhibition mostly above about 24%, no sharp cut-off; inactive = mostly below about 32%
IMP-1 inh-1 = blocks Pseudomonas aeruginosa IMP-1 metallo-beta-lactamase | purified IMP-1, nitrocefin hydrolysis, epi-absorbance fluorescence | 290,000 tested, 0.45% active | inhibition, % at 5.6 µM;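 active = inhibition above the mean plus 3 SD of all compounds in the same screening run, cut at about 4.5% in these data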;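 also: 0% = IMP-1 with DMSO and 100% = DMSO wells lacking enzyme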
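Assay system: purified IMP-1; Quantity: IMP-1 0.2 nM before substrate addition; Medium: HEPES buffer pH 7.1 with ZnSO4 and Brij 35; Incubation: 15 min enzyme–compound preincubation, then 25 min nitrocefin reaction, 25 °C; Signal: fluorescence quenching readout, ex 480/em 530 nm; Controls: DMSO with and without IMP-1; Repeats: singlicate testing.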
SUMO Mot1 rescue = blocks SUMOylation pathway, rescuing yeast Mot1-301 growth. S. cerevisiae Mot1-301 growth rescue, ATP luminescence, 38.5C; percent above DMSO median, 100 means doubled. growth rescue, % at 18.8 µM. 320,000 tested, 1% active. AID 2716;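 active = every valid replicate shows activation above 250% relative to neutral control wells; inactive = the rest, any valid replicate at or below 250%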;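 also: OY570 slx delta 5 strain wells were the positive control but not used for scaling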
UBC9 SUMO inh = SUMOylation inhibition | HTRF SUMOylation assay, SAE1/SAE2 + UBC9, in vitro | inhibition, % at 35 µM | AID 2006 | P63279 | 290,000 tested, 0.36% active; in the data active = inhibition above about 50%, passing the limit was not always enough
Target sequence (P63279 whole entry, looked up): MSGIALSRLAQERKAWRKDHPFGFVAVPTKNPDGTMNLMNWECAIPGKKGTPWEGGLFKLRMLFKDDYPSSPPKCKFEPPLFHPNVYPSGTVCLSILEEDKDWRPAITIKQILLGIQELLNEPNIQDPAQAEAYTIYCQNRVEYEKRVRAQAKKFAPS
IMP-1 inh-2 = IMP-1 inhibition, counter-screen for VIM-2 inhibitors; shares compounds with VIM-2 inhibitor; purified IMP-1, nitrocefin hydrolysis, epi-absorbance fluorescence; inhibition, % at 5.6 µM; 1,300 tested, under 10 active; call rule not given here;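 also: 0% = enzyme with vehicle and 100% = vehicle without enzyme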
VIM-2 FRET ctr = inhibits VIM-2 in FRET assay to exclude epi-absorbance artifacts; shares compounds with VIM-2 inhibitor; 1,300 tested, 23% active; inhibition, % at 5.6 µM; purified VIM-2, CCF2 FRET substrate hydrolysis;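 active = inhibition above the mean of all tested compounds plus 3 SD, cut at about 19% in these data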;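 also: 0% = VIM-2 plus DMSO and 100% = no enzyme wells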
TEM-1 counter = TEM-1 inhibition, counter-screen for VIM-2 inhibitors. shares compounds with VIM-2 inhibitor. Purified TEM-1, nitrocefin hydrolysis, epi-absorbance fluorescence. inhibition, % at 5.6 µM. 1,300 tested, 3% active. AID 1866;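 active = inhibition above that campaign's mean inhibition plus 3 SD, cut at about 0.46% in these data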;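 also: 0% = TEM-1 with DMSO and 100% = TEM-1 with 100 µM potassium clavulanate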
Target sequence (P62593 whole entry, looked up): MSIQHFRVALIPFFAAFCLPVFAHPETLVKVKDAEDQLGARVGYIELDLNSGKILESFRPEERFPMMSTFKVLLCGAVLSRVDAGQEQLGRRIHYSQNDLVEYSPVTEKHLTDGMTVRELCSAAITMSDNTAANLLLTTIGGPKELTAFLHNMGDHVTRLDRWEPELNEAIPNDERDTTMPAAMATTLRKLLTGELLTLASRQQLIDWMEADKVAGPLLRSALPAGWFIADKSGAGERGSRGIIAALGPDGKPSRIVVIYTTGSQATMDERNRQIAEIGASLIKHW
VIM-2 inh conf = confirmation of P. aeruginosa VIM-2 metallo-beta-lactamase inhibitors. purified VIM-2, nitrocefin hydrolysis, epi-absorbance. shares compounds with VIM-2 inhibitor. 1,300 tested, 96% active. inhibition, % at 5.6 µM. AID 2187;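 active = inhibition of the VIM-2 beta-lactamase enzyme above about 11% from the earlier first-round screen, limit read from the data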;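 also: 0% = VIM-2 with DMSO and 100% = buffer wells without enzyme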
* = called active by the depositor; x = no result shown.

SMILES	DNA FID counter	VIM-2 inhibitor	NALP1 inh	IMP-1 inh-1	SUMO Mot1 rescue	UBC9 SUMO inh	IMP-1 inh-2	VIM-2 FRET ctr	TEM-1 counter	VIM-2 inh conf
CN(/N=C/c1cccc(Br)c1)C1=NS(=O)(=O)c2ccccc21	-24	16*	11	-2	33	9	-3	-3	-8	23*
Cc1n[nH]c(C)c1CCCCOc1ccc([N+](=O)[O-])cc1	-7	20*	18	-2	-19	22	-3	47*	-7	30*
CN1CCN(c2ccc(NC(=O)c3ccc(Br)o3)cc2)CC1	-2	14*	16	-2	-10	15	-3	3	-6	31*
CSc1nc(C)c2c(n1)N(c1ccc(F)cc1)CC2	-1	-6	3	-2	-18	0	x	x	x	x
COc1ccc(S(=O)(=O)n2nc(OC(=O)c3cccs3)cc2NC(=O)c2cccs2)cc1	-27	74*	0	-1	28	6	-3	37*	5.7*	16*
O=C(N/N=C/c1ccc(Cl)cc1Cl)c1ccncc1	-13	-1	14	1	7	14	x	x	x	x
CCOc1cccc(-c2csc(C3COc4ccccc4O3)n2)c1 (centres undefined)	-4	2	34	0	-4	9	x	x	x	x
Cc1ccc(S(=O)(=O)n2[nH]c(=O)cc2NC(=O)c2cccs2)cc1	-27	70*	23	0	-9	11	-4	91*	-6	84*
c1ccc(CNc2nc(-c3ccccn3)nc3ccccc23)cc1	-9	19*	25	0	-19	-62	-3	-56	-4	26*
CCN(CC)CCNc1cc(C)c(C#N)c2nc3ccccc3n12	-9	22*	10	-3	24	22	-3	-8	-6	37*
CC(C)Cn1c(-c2ccccc2F)n[nH]c1=S	-8	19*	3	1	0	16	-2	30*	-7	21*
CCC[C@@H](CNC)NC[C@H](Cc1ccccc1)NCCCCc1ccccc1	29	56*	13	-2	-2	16	-3	1	-7	66*
COc1ccc(C)cc1N(CC(=O)N1CCCCCC1)S(=O)(=O)c1ccccc1	-26	-2	-5	-1	-6	5	x	x	x	x
S=c1[nH]nc(CN2CCCC2)n1Cc1ccccc1	0	1	-25	-3	1	14	x	x	x	x
CN(C)CCCN(C(=O)CCc1ccccc1)c1nc2c(F)cccc2s1	35	-2	25	-1	85	-3	x	x	x	x
Fc1ccc(NC(=S)NCc2ccccn2)cc1	0	1	-3	0	98	10	x	x	x	x
O=C(N[C@@H](Cc1ccccc1)C(=O)NC1CCCCC1)c1ccco1	-6	-4	45	-2	425	-13	x	x	x	x
CC(Oc1ccc2c(c1)oc(=O)c1ccccc12)C(=O)NCCN1CCOCC1 (centres undefined)	13	14*	6	3	10	-3	-3	-1	-7	23*
O=C(NC1CCN(Cc2ccccc2)CC1)C1CCN(S(=O)(=O)c2ccccc2)CC1	1	1	1	-1	-9	6	x	x	x	x
COc1ccc(N2CCN(c3oc(COc4ccccc4)nc3C#N)CC2)cc1	-15	-3	1	-3	31	-11	x	x	x	x
CN(C)S(=O)(=O)c1ccc(NC(=O)COc2ncnc3sccc23)cc1	-6	22*	-4	-2	3	4	-2	-4	-4	3
C=C(C)C1CC=C(CN2CCC(C(=O)OCC)CC2)CC1 (centres undefined)	12	0	1	0	90	-2	x	x	x	x
CSc1ccccc1NC(=O)COC(=O)CSc1ccc(C)cc1	x	x	x	x	11	x	x	x	x	x
CN(C)CCNS(=O)(=O)c1ccc(N2CCN(c3ccc(F)cc3)CC2)c([N+](=O)[O-])c1	38*	15*	-3	-3	-1	12	-3	34*	-8	24*
Cc1cc(C)n(-c2ccc([N+](=O)[O-])cc2-c2nn[nH]n2)n1	-6	26*	10	-2	3	19	-3	53*	-5	33*
SMILES	DNA FID counter	VIM-2 inhibitor	NALP1 inh	IMP-1 inh-1	SUMO Mot1 rescue	UBC9 SUMO inh	IMP-1 inh-2	VIM-2 FRET ctr	TEM-1 counter	VIM-2 inh conf
CCSc1nccc(-c2nn(-c3ccc(C)cc3)ccc2=O)n1	-24	28*	-29	0	-3	20	-1	4	0	39*
CC(=O)c1cccc(NC(=O)CSc2nnc(-c3ccncc3)o2)c1	x	x	x	x	-8	x	x	x	x	x
O=C(O)CSc1c2c(nc3cc(C(=O)NCCN4CCOCC4)ccc13)CCC2	-9	0	31	-3	0	18	x	x	x	x
OC(CON=C1c2ccccc2-c2ccccc21)CN1CCNCC1 (centres undefined)	20	30*	21	-1	7	7	-3	-4	-7	45*
O=C(O)c1c(C(=O)O)c(-c2ccc(Br)cc2)n2c1CSC2	-12	43*	2	1	0	11	0	68*	-6	50*
CN1CCN(C(=O)/C(=C/c2cccs2)NC(=O)c2cccs2)CC1	4	17*	20	-4	8	2	-3	-2	-7	2
CCOC(=O)N1CCN(C(=O)c2cc3c(=O)n4cccc(C)c4nc3s2)CC1	-18	16*	-14	-2	0	4	-3	-1	-5	24*
COc1cc(O)oc1C=Nc1ccc(Cl)cc1	0	3	21	-3	-18	22	x	x	x	x
O=C1CC(=O)N(Cc2ccco2)C(=O)N1	-13	-1	33	-1	-16	27	x	x	x	x
O=C(NCCCN1CCOCC1)c1nn2c(C(F)(F)F)cc(-c3ccco3)nc2c1Cl	-2	12*	8	-1	5	12	-2	-1	-5	18*
CCCOc1ccc(C(O)C(CN2CCOCC2)c2ccccc2)cc1 (centres undefined)	-1	-1	5	2	20	7	x	x	x	x
CN(C)/C=C/C(=O)c1ccc(F)cc1F	-6	-1	4	-2	-10	5	x	x	x	x

Screens: PubChem, several laboratories
